Series [1] has as its system RAW264.7. Briefly: Antiinflammatory activity in mouse RAW264.7 cells assessed as inhibition of LPS-induced nitric oxide production after 24 hrs by Griess method. The class given is functional, cell-based. Conditions: RAW264.7, 24 h. A general note: Griess reagent forms a coloured azo dye with nitrite.
The subject of series [2] is RAW264.7. Briefly: Antiinflammatory activity in mouse RAW264.7 cells assessed as inhibition of LPS-induced iNOS protein expression at 50 uM after 24 hrs by immunoblot analysis relative to control. The class given is functional, cell-based.
Series [3] concerns RAW264.7. Briefly: Antiinflammatory activity in mouse RAW264.7 cells assessed as inhibition of LPS-induced iNOS protein expression at 100 uM after 24 hrs by immunoblot analysis. The class given is functional, cell-based. (In western blotting, separated proteins are transferred to a membrane and probed.)
The subject of series [4] is RAW264.7. In words: Antioxidant activity in LPS-stimulated mouse RAW264.7 cells assessed as induction of HO-1 mRNA expression at 50 uM after 24 hrs by RT-PCR analysis. The class given is functional, cell-based.
The test system of series [5] is RAW264.7. Briefly: Antioxidant activity in mouse RAW264.7 cells assessed as induction of HO1 expression at 100 uM after 24 hrs by immunoblot analysis. In kind it is functional, cell-based.
In series [6] the test system is RAW264.7. Briefly: Antioxidant activity in LPS-stimulated mouse RAW264.7 cells assessed as induction of HO-1 mRNA expression at 100 uM after 4 hrs by RT-PCR analysis relative to control. In kind it is functional.
For series [7], the system named is RAW264.7. Briefly: Induction of Nrf2 mRNA expression in mouse RAW264.7 cells at 100 uM after 20 hrs by quantitative RT-PCR analysis relative to control. In kind it is functional.
Series [8] deals with T1, Nuclear factor erythroid 2-related factor 2 (Mus musculus) (UniProt Q60795).
T1 sequence (whole entry): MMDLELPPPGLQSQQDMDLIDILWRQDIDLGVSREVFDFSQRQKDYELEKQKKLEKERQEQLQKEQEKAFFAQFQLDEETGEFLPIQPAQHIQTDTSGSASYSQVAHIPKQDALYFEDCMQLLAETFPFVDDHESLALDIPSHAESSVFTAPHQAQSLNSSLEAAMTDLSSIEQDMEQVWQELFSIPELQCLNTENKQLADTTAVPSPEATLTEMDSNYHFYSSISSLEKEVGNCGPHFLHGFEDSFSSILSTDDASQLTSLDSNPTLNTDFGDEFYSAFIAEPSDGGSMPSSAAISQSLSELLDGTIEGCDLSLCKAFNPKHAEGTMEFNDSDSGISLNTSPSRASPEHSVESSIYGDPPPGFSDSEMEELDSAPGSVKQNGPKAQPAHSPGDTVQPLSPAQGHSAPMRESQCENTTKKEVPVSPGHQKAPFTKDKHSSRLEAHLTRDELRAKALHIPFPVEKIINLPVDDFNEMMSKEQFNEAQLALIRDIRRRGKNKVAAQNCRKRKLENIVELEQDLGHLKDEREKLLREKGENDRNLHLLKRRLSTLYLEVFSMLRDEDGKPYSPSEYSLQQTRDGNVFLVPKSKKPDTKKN
In words: Induction of Nrf2-mediated NQO1 mRNA expression in mouse RAW264.7 cells at 100 uM after 20 hrs by quantitative RT-PCR analysis relative to control. In kind it is cell-based. The method, boiled down: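 RAW 264.7 cells (DMEM, 10% FBS, 37°C, 5% CO2) exposed to 100 μM compound for a series of time points without stated LPS activation. Total RNA isolated, converted to cDNA, and NQO1 quantified by TaqMan real-time RT-PCR using mouse-specific assays. Fold change versus control derived by the ΔΔCt relative quantification method (40 cycles, 95/60 °C).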

Series [9] has as its target T1, Nuclear factor erythroid 2-related factor 2 (Mus musculus). In words: Induction of Nrf2-mediated CAT mRNA expression in mouse RAW264.7 cells at 100 uM after 16 hrs by quantitative RT-PCR analysis relative to control. The class given is cell-based.
The target is the same in series [10]. In words: Induction of Nrf2-mediated GCLC mRNA expression in mouse RAW264.7 cells at 100 uM after 24 hrs by quantitative RT-PCR analysis relative to control. The class given is cell-based.
The target is the same in series [11]. In words: Induction of Nrf2-mediated GR mRNA expression in mouse RAW264.7 cells at 100 uM after 24 hrs by quantitative RT-PCR analysis relative to control. In kind it is cell-based.
Series [12] concerns RAW264.7. In words: Cytotoxicity against mouse RAW264.7 cells at 100 uM after 8 hrs by MTT assay. In kind it is cell-based. Conditions: raw264.7, 8 h.
In series [13] the target is T1, Nuclear factor erythroid 2-related factor 2 (Mus musculus). In words: Induction of nuclear translocation of Nrf2 in mouse RAW264.7 cells assessed as decrease in cytoplasmic fraction at 100 uM after 1 to 4 hrs. In kind it is cell-based. The method, boiled down: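 RAW 264.7 macrophages treated with 50 or 100 μM compound for various times (1–4 h window examined). Cytoplasmic and nuclear fractions were separated and probed for Nrf2 by immunoblot. Translocation was scored as loss of cytoplasmic Nrf2 and nuclear accumulation relative to DMSO control.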

Series [14] has the same target. Briefly: Induction of Nrf2-mediated HO1 mRNA expression in mouse RAW264.7 cells at 100 uM after 16 to 20 hrs by quantitative RT-PCR analysis relative to control. The class given is cell-based.
Series [15] has the same target. Briefly: Induction of Nrf2-mediated NQO1 mRNA expression in mouse RAW264.7 cells at 100 uM after 16 to 20 hrs by quantitative RT-PCR analysis relative to control. In kind it is cell-based.
Series [16] shares this target. In words: Induction of Nrf2-mediated HO1 […] expression in C57BL/6 mouse primary peritoneal macrophages at 10 uM after 48 hrs by immunoblot analysis.
Series [17] concerns Peritoneal macrophage cell. Briefly: Induction of HO1 […] expression in Nrf2-knockout mouse primary peritoneal macrophages at 5 to 100 uM after 48 hrs by immunoblot analysis. The class given is functional, cell-based.
In series [18] the test system is RAW264.7. Briefly: Antiinflammatory activity in mouse RAW264.7 cells assessed as inhibition of LPS-induced iNOS protein expression after 24 hrs by immunoblot analysis. In kind it is functional, cell-based.
Series [19] concerns RAW264.7. In words: Antioxidant activity in mouse RAW264.7 cells assessed as induction of HO1 expression at 10 to 100 uM by immunoblot analysis. In kind it is functional, cell-based. Particulars: TDE = time-dependent effect.
In series [20] the test system is RAW264.7. Briefly: Antioxidant activity in LPS-stimulated mouse RAW264.7 cells assessed as induction of HO-1 […] expression after 24 hrs by immunoblot analysis. In kind it is functional, cell-based.
The test system of series [21] is Mus musculus. In words: Induction of HO1 […] expression in Nrf2-wild type C57BL/6 mouse liver at 500 mg/kg, ip measured after 8 hrs by immunoblot analysis.
The subject of series [22] is RAW264.7. In words: Antiinflammatory activity in mouse RAW264.7 cells assessed as inhibition of LPS-induced iNOS protein expression at 100 uM after 4 hrs by immunoblot analysis.

Active and inactive are the calls of the source. The rule behind the calls is not given here.

Turning to `CC1(C)[C@@H](O)CC[C@]2(C)C3=C(CC[C@@H]12)[C@@]1(C)CC[C@@]2(C)CC[C@@](C)(C(=O)O)C[C@H]2[C@]1(C)CC3` [BRYONOLIC ACID], the 50% inhibitory concentration (IC50) in [1] amounted to 53.3 µM. Moreover, the result in series [2], in [3], in series [4], in series [5], in series [13] and in [14] was Active. Besides, the outcome in [15], in [16], in [21] and in series [22] was Active. For the same compound, the “fold change (FC)” value in series [6] was 4.1; in [7], 1.8; in series [8] it was 11.7; in series [9], 1.7. Besides, the result in series [10], in [11] and in series [17] was inactive. For the same compound, the Activity entry in [12] was “Non-toxic”; in series [18], “Dose-dependent effect”; in series [19], “tde”; in [20] it was “Dose-dependent effect”.

One may read the IC50 as the midpoint of a concentration-inhibition curve.

The values above are taken from ChEMBL document CHEMBL2034960, “Bryonolic acid transcriptional control of anti-inflammatory and antioxidant genes in macrophages in vitro and in vivo” (J Nat Prod, 2012).
